Experiments:
[1] = target: T1, Ectonucleoside triphosphate diphosphohydrolase 2 (Homo sapiens) (UniProt Q9Y5L3); test: Inhibition of human NTPDase2 assessed as amount of inorganic phosphate released using ATP as the substrate preincubated at 100 uM for 3 mins before substrate addition after 15 mins by malachite green reagent method
T1 sequence (whole entry): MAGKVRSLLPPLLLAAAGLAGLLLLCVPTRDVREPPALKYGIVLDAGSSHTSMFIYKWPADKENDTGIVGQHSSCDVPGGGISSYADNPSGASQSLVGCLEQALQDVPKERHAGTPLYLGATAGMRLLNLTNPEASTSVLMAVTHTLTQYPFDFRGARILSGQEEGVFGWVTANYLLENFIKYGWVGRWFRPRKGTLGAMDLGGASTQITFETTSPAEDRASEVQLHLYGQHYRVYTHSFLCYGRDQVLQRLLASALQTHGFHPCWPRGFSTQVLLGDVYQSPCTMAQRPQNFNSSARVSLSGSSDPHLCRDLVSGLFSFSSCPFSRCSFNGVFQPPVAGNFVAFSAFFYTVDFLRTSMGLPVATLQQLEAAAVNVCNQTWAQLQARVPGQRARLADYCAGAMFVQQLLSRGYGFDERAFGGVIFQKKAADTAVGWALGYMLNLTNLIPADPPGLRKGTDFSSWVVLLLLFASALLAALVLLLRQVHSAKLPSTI
In short: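 Crude extracts of COS-7 cells transiently transfected with human NTPDase1, -2, -3 or -8, preincubated 3 min at 37 °C in Tris-Ringer medium pH 7.4 with analogue (final 100 μM). Started with 100 μM ATP, stopped after 15 min with malachite green; released Pi read at 630 nm. ATP alone set as 100%. Mean ± SD of 3−6 experiments in triplicate.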

[2] = target: T2, Ectonucleotide pyrophosphatase/phosphodiesterase family member 1 (Homo sapiens) (UniProt P22413); test: Inhibition of human NPP1 expressed in COS7 cells assessed as production of p-nitrophenol using pnp-TMP as the substrate preincubated at 100 uM for 3 mins before substrate addition measured after 15 mins […]; type: cell-based; details: COS-7
T2 sequence (whole entry): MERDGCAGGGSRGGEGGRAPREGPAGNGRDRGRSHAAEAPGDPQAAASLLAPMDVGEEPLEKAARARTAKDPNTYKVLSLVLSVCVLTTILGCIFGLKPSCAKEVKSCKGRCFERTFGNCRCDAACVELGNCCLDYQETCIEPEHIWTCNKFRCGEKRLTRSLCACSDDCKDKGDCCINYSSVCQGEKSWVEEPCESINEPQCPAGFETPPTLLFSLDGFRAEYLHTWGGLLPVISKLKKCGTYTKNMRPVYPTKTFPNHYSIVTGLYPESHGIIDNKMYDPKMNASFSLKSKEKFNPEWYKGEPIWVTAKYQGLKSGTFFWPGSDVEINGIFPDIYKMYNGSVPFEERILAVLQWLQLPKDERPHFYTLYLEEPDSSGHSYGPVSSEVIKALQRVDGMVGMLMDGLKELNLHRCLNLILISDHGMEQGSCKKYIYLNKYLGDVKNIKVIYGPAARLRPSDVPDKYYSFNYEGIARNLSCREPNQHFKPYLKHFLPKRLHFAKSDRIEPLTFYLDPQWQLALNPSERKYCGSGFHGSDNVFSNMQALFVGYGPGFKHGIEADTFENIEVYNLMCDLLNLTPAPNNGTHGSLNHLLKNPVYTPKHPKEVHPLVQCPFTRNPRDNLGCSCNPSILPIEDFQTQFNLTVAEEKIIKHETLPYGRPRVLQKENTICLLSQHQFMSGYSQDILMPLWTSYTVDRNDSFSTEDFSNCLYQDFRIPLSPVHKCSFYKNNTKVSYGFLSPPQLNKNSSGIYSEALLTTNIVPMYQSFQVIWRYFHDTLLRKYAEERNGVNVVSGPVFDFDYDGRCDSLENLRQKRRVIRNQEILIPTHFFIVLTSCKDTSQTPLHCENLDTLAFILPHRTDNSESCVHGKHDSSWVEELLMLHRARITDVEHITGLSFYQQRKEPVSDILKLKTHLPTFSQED
In short: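 Crude extracts of COS-7 cells transiently transfected with human NPP1 or NPP3, preincubated 3 min at 37 °C in 1 mM CaCl2, 140 mM NaCl, 5 mM KCl, 50 mM Tris pH 8.5 with analogue at 100 μM. Reaction started with 100 μM pnp-TMP; p-nitrophenol at 410 nm after 15 min. Activity without analogue set as 100%. Mean ± SD of 3−6 experiments in triplicate.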

[3] = target: T3, Ectonucleotide pyrophosphatase/phosphodiesterase family member 3 (Homo sapiens) (UniProt O14638); test: Inhibition of NPP3 in human HTB-85 cells assessed as production of p-nitrophenol using pnp-TMP at 100 uM measured after 20 mins by spectrophotometry; type: cell-based
T3 sequence (whole entry): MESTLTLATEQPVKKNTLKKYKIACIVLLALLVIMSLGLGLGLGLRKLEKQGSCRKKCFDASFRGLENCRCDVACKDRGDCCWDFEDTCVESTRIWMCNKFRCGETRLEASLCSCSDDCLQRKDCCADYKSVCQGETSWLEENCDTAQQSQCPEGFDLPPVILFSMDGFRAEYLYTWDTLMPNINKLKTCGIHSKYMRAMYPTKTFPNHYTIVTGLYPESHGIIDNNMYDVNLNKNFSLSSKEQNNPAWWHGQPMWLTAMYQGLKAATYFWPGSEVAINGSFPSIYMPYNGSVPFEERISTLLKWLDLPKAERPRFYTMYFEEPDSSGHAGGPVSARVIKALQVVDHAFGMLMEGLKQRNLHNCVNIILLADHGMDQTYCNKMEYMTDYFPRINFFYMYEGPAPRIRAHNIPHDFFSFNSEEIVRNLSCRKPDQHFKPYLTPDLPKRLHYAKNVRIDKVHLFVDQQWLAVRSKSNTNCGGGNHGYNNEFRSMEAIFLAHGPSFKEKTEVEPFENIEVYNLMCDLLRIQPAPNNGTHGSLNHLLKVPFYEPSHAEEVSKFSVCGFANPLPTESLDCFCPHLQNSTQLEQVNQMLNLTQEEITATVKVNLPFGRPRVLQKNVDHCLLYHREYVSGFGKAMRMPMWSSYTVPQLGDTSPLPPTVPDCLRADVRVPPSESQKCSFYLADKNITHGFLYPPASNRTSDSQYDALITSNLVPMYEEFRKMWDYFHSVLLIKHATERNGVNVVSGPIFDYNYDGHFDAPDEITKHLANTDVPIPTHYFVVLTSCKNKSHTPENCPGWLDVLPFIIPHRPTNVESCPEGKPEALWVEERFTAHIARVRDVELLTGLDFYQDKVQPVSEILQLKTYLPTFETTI
In short: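 Intact osteocarcinoma HTB85 (SaOS-2) cells in 24-well plates, 0.5 mL incubation mixture, analogue and pnp-TMP each at 100 μM. After 20 min an aliquot was read for p-nitrophenol at 410 nm. Substrate alone set as 100%. Mean ± SD of three experiments in triplicate.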

Row | Structure (SMILES) | inhibition [1] | inhibition [2] | inhibition [3]
1 | B[P@](=O)(OC[C@H]1O[C@@H](n2cnc3c(N)ncnc32)[C@H](O)[C@@H]1O)OP(=O)(O)CP(=O)(O)O | < 18% | 80% | 41%
2 | B[P@](=O)(OC[C@H]1O[C@@H](n2cnc3c(N)nc(SC)nc32)[C@H](O)[C@@H]1O)OP(=O)(O)CP(=O)(O)O | < 18% | 80% | 90%

Next, values leading:

Row | inhibition [1] | inhibition [2] | inhibition [3] | Structure (SMILES)
3 | 50% | 90% | – | B[P@@](=O)(OC[C@H]1O[C@@H](n2cnc3c(N)nc(SC)nc32)[C@H](O)[C@@H]1O)OP(=O)(O)C(F)(F)P(=O)(O)O
4 | < 18% | 90% | 90% | B[P@@](=O)(OC[C@H]1O[C@@H](n2cnc3c(N)ncnc32)[C@H](O)[C@@H]1O)OP(=O)(O)CP(=O)(O)O
5 | < 18% | 90% | 41% | CSc1nc(N)c2ncn([C@@H]3O[C@H](COP(=O)(O)C(F)(F)P(=O)(O)O)[C@@H](O)[C@H]3O)c2n1

From ChEMBL document CHEMBL3085721, “Nonhydrolyzable ATP analogues as selective inhibitors of human NPP1: a combined computational/experimental study” (J Med Chem, 2013)
